Source: ChEMBL document CHEMBL4270554, “Discovery of the cancer cell selective dual acting anti-cancer agent (Z)-2-(1H-indol-3-yl)-3-(isoquinolin-5-yl)acrylonitrile (A131)” (Eur J Med Chem, 2018)
The source made the active and inactive calls. No cut-off for these calls is given here.

Tests used:
[1] = test system: HeLa; assay: Induction of mitotic arrest in human HeLa cells assessed as formation of disorganized spindles at 2.5 uM after 6 hrs by DAPI staining-based immunofluorescence analysis; assay type: functional, cell-based
[2] = test system: hTERT-BJ; assay: Cell cycle arrest in human hTERT-BJ cells transformed with hTert, small t, shRNAs against p53 and pRb and H-RasV12-ER assessed as accumulation at sub-G1 phase at 5 uM after 48 hrs; assay type: functional, cell-based
Method in brief: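 Isogenic normal and fully transformed BJ fibroblasts (hTert, small t, shRNAs to p53 and pRb, H-RasV12-ER) exposed to 5 μM for 48 h. Percentage of cells in sub-G1 phase determined as a cell death measure.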

[3] = test system: BJ; assay: Induction of apoptosis in human BJ cells transformed with hTert, small t, shRNAs against p53 and pRb and H-RasV12-ER assessed as activation of caspase-3/7 up to 5 uM after 48 hrs by caspase-Glo 3/7 luminescent assay; assay type: functional, cell-based
Method in brief: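 Normal and transformed BJ cells treated 48 h across a concentration series. Caspase-3/7 activity by Caspase-Glo 3/7 luminescence, normalized to viable cell number from MTT. Mean ± S.D., n=3; two-tailed unpaired t tests.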

[4] = test system: HeLa; assay: Induction of autophagy in human HeLa cells assessed as increase in LC3-2 levels after 6 hrs by immunoblot analysis; assay type: functional, cell-based
Method in brief: (§1)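 HeLa cells treated 6 h with 0.625–10 μM test agent or chloroquine (1.25–100 μM), or DMSO. Lysis in 1% Triton buffer (pH 8.0) with protease and phosphatase inhibitors, 14% SDS-PAGE, immunoblot for LC3, pH3 (Ser10) and β-actin. Band intensity ratios (LC3-II/LC3-I; pH3) expressed relative to DMSO control.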

[5] = test system: HeLa; assay: Induction of mitotic arrest in human HeLa cells assessed as formation of disorganized spindles at 15 to 25 uM after 6 hrs by DAPI staining-based immunofluorescence analysis; assay type: functional, cell-based
[6] = test system: HeLa; assay: Inhibition of mitotic progression in human HeLa cells assessed as upregulation of phosphorylated histone H3 (Ser10) level after 6 hrs by immunoblot analysis; assay type: functional, cell-based; method in brief: as §1
[7] = test system: HeLa; assay: Induction of mitotic arrest in human HeLa cells expressing GFP-tagged tubulin assessed as appearance of large vacuole like structures that filled out cytoplasmic area at 2.5 uM after 20 hrs by microscopic method; assay type: functional, cell-based
Method in brief: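 HeLa cells stably expressing GFP-tubulin exposed to compound or DMSO for 20 h. Cytoplasmic vacuole-like structures and mitotic arrest examined by high-resolution microscopy.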

[8] = test system: HeLa; assay: Induction of autophagy in human HeLa cells assessed as increase in LC3 puncta at 2.5 uM after 6 hrs by DAPI staining-based immunofluorescence microscopy; assay type: functional, cell-based
Method in brief: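 HeLa cells exposed to compound or DMSO for 6 h, then immunostained for LC3 with DAPI nuclear counterstain. Puncta formation scored by fluorescence imaging as a read-out of LC3-II.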

[9] = test system: HeLa; assay: Inhibition of colony formation in human HeLa cells after 7 days by plate colony counting method; assay type: functional, cell-based
[10] = test system: HeLa; assay: Induction of mitotic arrest in human HeLa cells assessed as formation of misaligned chromosomes at 2.5 uM after 6 hrs by DAPI staining-based immunofluorescence analysis; assay type: functional, cell-based
[11] = test system: HeLa; assay: Induction of mitotic arrest in human HeLa cells assessed as formation of misaligned chromosomes at 15 to 25 uM after 6 hrs by DAPI staining-based immunofluorescence analysis; assay type: functional, cell-based
[12] = test system: HeLa; assay: Induction of autophagy in human HeLa cells assessed as increase in LC3-2 to LC3-1 ratio at 1.25 uM after 6 hrs by immunoblot analysis relative to control; assay type: functional
Method in brief: (§2)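 HeLa cells exposed 6 h to test agent (0.625–10 μM series) or chloroquine (1.25–100 μM series) vs DMSO; lysed in 1% Triton buffer (25 mM Tris pH 8.0, 150 mM NaCl, DTT, protease/phosphatase inhibitors), 14% SDS-PAGE, immunoblot with anti-LC3, anti-pH3(Ser10), β-actin loading. LC3-II/LC3-I band intensity ratio expressed relative to DMSO control.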

[13] = test system: HeLa; assay: Induction of autophagy in human HeLa cells assessed as increase in LC3-2 to LC3-1 ratio at 10 uM after 6 hrs by immunoblot analysis relative to control; assay type: functional; method in brief: as §2
[14] = test system: HeLa; assay: Induction of autophagy in human HeLa cells assessed as increase in LC3-2 to LC3-1 ratio at 50 uM after 6 hrs by immunoblot analysis relative to control; assay type: functional; method in brief: as §2
[15] = test system: HeLa; assay: Inhibition of mitotic progression in human HeLa cells assessed as upregulation of phosphorylated histone H3 (Ser10) level up to 100 uM after 6 hrs by immunoblot analysis; assay type: functional, cell-based; method in brief: as §1
[16] = test system: HeLa; assay: Induction of autophagy in human HeLa cells assessed as increase in LC3-2 to LC3-1 ratio at 100 uM after 6 hrs by immunoblot analysis relative to control; assay type: functional; method in brief: as §2
[17] = test system: HeLa; assay: Induction of autophagy in human HeLa cells assessed as increase in LC3-2 to LC3-1 ratio at 2.5 uM after 6 hrs by immunoblot analysis relative to control; assay type: functional; method in brief: as §2
[18] = Tmax in Wistar rat at 10 mg/kg, po by LC-MS/MS analysis; assay type: ADME, organism-based; conditions: in vivo
Method in brief: (§3)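 Male Wistar rats, n = 3 per route, dosed with HCl salt as 1 mg/mL solution in 10% DMSO/50% PEG400/40% water pH 5. Doses 2 mg/kg iv or 10 mg/kg po. Heparinised blood sampled via catheter (0–4 h iv, 0–24 h po), plasma analysed by LC-MS/MS. Parameters derived by non-compartmental analysis.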

[19] = AUC (0 to t) in Wistar rat at 2 mg/kg, iv by LC-MS/MS analysis; assay type: ADME, organism-based; conditions: in vivo
Method in brief: (§4)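 Male Wistar rats (n = 3), intravenous dose of 2 mg/kg HCl salt as 1 mg/ml solution in 10% DMSO, 50% PEG400, 40% water pH 5. Catheter blood sampling over 0–4 h into heparin. Plasma separated, stored at -80 °C, measured by LC-MS/MS. Non-compartmental estimation, mean (SD).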

[20] = Solubility of the compound in 10% NMP/50% PEG400/40% water at pH 5 by HPLC analysis; assay type: physicochemical
Method in brief: (§5)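 1 mg of HCl salt mixed with vehicle (0.5 mL total), target 1 mg/mL. Components added in order: organic solvent (DMSO, ethanol or NMP), then PEG400, then water, vortexing after each addition. Sonicated 15 min, left 3 h at room temperature, then centrifuged 5 min.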

[21] = Solubility of the compound in 10% DMSO/90% water at pH 5 by HPLC analysis; assay type: physicochemical; method in brief: as §5
[22] = Solubility of the compound in 10% EtOH/50% PEG400/40% water at pH 5 by HPLC analysis; assay type: physicochemical; method in brief: as §5
[23] = Cmax in Wistar rat at 10 mg/kg, po by LC-MS/MS analysis; assay type: ADME, organism-based; design: dose 10 mg/kg, route oral; conditions: in vivo
Method in brief: (§6)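 Male Wistar rats dosed orally at 10 mg/kg with HCl salt as solution in 10% DMSO, 50% PEG400, 40% water pH 5. Catheter blood over 0-24 h into heparin, plasma by LC-MS/MS. Non-compartmental PK; n = 3, mean (SD).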

[24] = AUC (0 to infinity) in Wistar rat at 10 mg/kg, po by LC-MS/MS analysis; assay type: ADME, organism-based; design: dose 10 mg/kg, time infinity, route oral; conditions: in vivo
Method in brief: (§7)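 Male Wistar rats (n = 3), single oral dose of 10 mg/kg HCl salt given as 1 mg/ml solution in 10% DMSO, 50% PEG400, 40% water pH 5. Blood drawn from catheter over 0–24 h into heparin tubes. Plasma spun off, stored at -80 °C, quantified by LC-MS/MS. Parameters by non-compartmental analysis, mean (SD).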

[25] = AUC (0 to t) in Wistar rat at 10 mg/kg, po by LC-MS/MS analysis; assay type: ADME, organism-based; conditions: in vivo; method in brief: as §7
[26] = Half life in Wistar rat at 10 mg/kg, po by LC-MS/MS analysis; assay type: ADME, organism-based; conditions: in vivo; method in brief: as §6
[27] = Solubility of the compound in 10% DMSO/90% water at pH 3.5 by HPLC analysis; assay type: physicochemical; method in brief: as §5
[28] = Solubility of the compound in 10% DMSO/50% PEG400/40% water at pH 5 by HPLC analysis; assay type: physicochemical; method in brief: as §5
[29] = Oral bioavailability in Wistar rat at 10 mg/kg by LC-MS/MS analysis; assay type: ADME, organism-based; conditions: in vivo; method in brief: as §3
[30] = Solubility of the compound in 60% PEG400/40% water at pH 5 by HPLC analysis; assay type: physicochemical; method in brief: as §5
[31] = Terminal half life in Wistar rat at 2 mg/kg, iv by LC-MS/MS analysis; assay type: ADME, organism-based; conditions: in vivo, read-out: beta t1/2 (converted); method in brief: as §3
[32] = AUC (0 to infinity) in Wistar rat at 2 mg/kg, iv by LC-MS/MS analysis; assay type: ADME, organism-based; design: dose 2 mg/kg, time infinity, route intravenous; conditions: in vivo; method in brief: as §4
[33] = Solubility of the compound in 10% DMSO/50% PEG400/40% water at pH 3.5 by HPLC analysis; assay type: physicochemical; method in brief: as §5
[34] = Solubility of the compound in 60% PEG400/40% water at pH 7 by HPLC analysis; assay type: physicochemical; method in brief: as §5
[35] = Solubility of the compound in 10% EtOH/50% PEG400/40% water at pH 3.5 by HPLC analysis; assay type: physicochemical; method in brief: as §5
[36] = Solubility of the compound in 10% NMP/50% PEG400/40% water at pH 3.5 by HPLC analysis; assay type: physicochemical; method in brief: as §5
[37] = MRT in Wistar rat at 2 mg/kg, iv by LC-MS/MS analysis; assay type: ADME, organism-based; conditions: in vivo; method in brief: as §3
[38] = Solubility of the compound in 60% PEG400/40% water at pH 3.5 by HPLC analysis; assay type: physicochemical; method in brief: as §5
[39] = MRT in Wistar rat at 10 mg/kg, po by LC-MS/MS analysis; assay type: ADME, organism-based; conditions: in vivo; method in brief: as §3
[40] = Solubility of the compound in 10% DMSO/90% water at pH 7 by HPLC analysis; assay type: physicochemical; method in brief: as §5

## N#C/C(=C\c1cccc2cnccc12)c1c[nH]c2ccccc12
[1]
  Activity: Active
[2]
  Activity: Active
[3]
  Activity: Active
[4]
  Activity: Dose-dependent effect
[5]
  Activity: Active
[6]
  inhibition: Dose-dependent effect
[7]
  Activity: Active
[8]
  Activity: Active
[9]
  Activity: Dose-dependent effect
[10]
  Activity: Active
[11]
  Activity: Active

## CCN(CC)CCCC(C)Nc1ccnc2cc(Cl)ccc12 (configuration not stated) [CHLOROQUINE]
[12]
  fold change (FC): 1.7
[13]
  fold change (FC): 3.1
[14]
  fold change (FC): 4.2
[5]
  Activity: inactive
[15]
  inhibition: inactive
[16]
  fold change (FC): 4.2
[17]
  fold change (FC): 1.9
[11]
  Activity: inactive

## Cl.N#C/C(=C\c1cccc2cnccc12)c1c[nH]c2ccccc12
[18]
  Tmax: 43.2 min
[19]
  AUC(0-t): 820 ng·h/mL
[20]
  solubility: 1170 µg/mL
[21]
  solubility: 6 µg/mL
[22]
  solubility: 741 µg/mL
[23]
  Cmax: 1130 ng/mL
[24]
  AUC(0-inf): 1770 ng·h/mL
[25]
  AUC(0-t): 1690 ng·h/mL
[26]
  half-life: 96 min
[27]
  solubility: 7 µg/mL
[28]
  solubility: 1200 µg/mL
[29]
  bioavailability: 43%
[30]
  solubility: 940 µg/mL
[31]
  half-life: 21.6 min
[32]
  AUC(0-inf): 822 ng·h/mL
[33]
  solubility: 966 µg/mL
[34]
  solubility: 869 µg/mL
[35]
  solubility: 1300 µg/mL
[36]
  solubility: 1220 µg/mL
[37]
  MRT: 17.4 min
[38]
  solubility: 1060 µg/mL
[39]
  MRT: 113 min
[40]
  solubility: 3 µg/mL
